{"source": "ChEMBL document CHEMBL5674881", "about": "“The therapeutic properties of resminostat for hepatocellular carcinoma” (2018)", "key": {"Hep 3B2 [1]": {"system": "Hep 3B2", "assay": "Anti-proliferative activity against human Hep3B cells assessed as reduction in cell viability at 80 nM incubated for 24 hrs in presence of SC1 by Fluoro Fire-Blue ProViaTox assay relative to control", "format": "functional, cell-based"}, "Hep 3B2 [2]": {"system": "Hep 3B2", "assay": "Anti-proliferative activity against human Hep3B cells assessed as increase in Caspase 3 expression at 80 nM incubated for 24 hrs by qRT-PCR analysis", "format": "functional, cell-based"}, "Hep 3B2 [3]": {"system": "Hep 3B2", "assay": "Anti-proliferative activity against human Hep3B cells assessed as increase in expression at 80 nM incubated for 24 hrs by qRT-PCR analysis"}, "Hep 3B2 [4]": {"system": "Hep 3B2", "assay": "Downregulation of STAT3 expression in human Hep3B cells at 80 nM incubated for 24 hrs in presence of GSK343 by qRT-PCR analysis", "format": "functional, cell-based", "in_short": "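RNA from Hep3B cells treated 24 h with GSK343 (7 nM) alone or with 80 nM drug; EZH2 and STAT3 levels compared between the two treatments. Cells grown in EMEM with 10% FBS, 2 mM L-glutamine, 37°C, 5% CO2.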"}, "Hep 3B2 [5]": {"system": "Hep 3B2", "assay": "Anti-proliferative activity against human Hep3B cells assessed as increase in cleaved Caspase 9 level at 80 nM incubated for 24 hrs in presence of SGBS CM by Tetraplex-Assay Kit analysis", "format": "functional, cell-based", "in_short": "(§1)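 Hep3B seeded at 20000 cells/well overnight, then treated with 30% differentiated SGBS conditioned medium with or without resminostat 80 nM for 24 h. Tetraplex caspase substrate buffer added during treatment for real-time cleavage read-out: Caspase 3/7 at Ex 535/Em 620 nm, Caspase 8 at Ex 490/Em 525 nm, Caspase 9 at Ex 370/Em 450 nm. Compared with controls or between treatments; n = 3.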"}, "Hep 3B2 [6]": {"system": "Hep 3B2", "assay": "Anti-proliferative activity against human Hep3B cells assessed as reduction in cell viability at 80 nM incubated for 24 hrs in presence of cisplatin by Fluoro Fire-Blue ProViaTox assay relative to control", "format": "functional, cell-based"}, "Hep 3B2 [7]": {"system": "Hep 3B2", "assay": "Downregulation of HDAC expression in human Hep3B cells at 80 nM incubated for 24 hrs in presence of 17-AAG by qRT-PCR analysis", "format": "functional, cell-based"}, "Hep 3B2 [8]": {"system": "Hep 3B2", "assay": "Anti-proliferative activity against human Hep3B cells assessed as reduction in cell viability at 80 nM measured after 24 hrs in presence of 17-AAG by Fluoro Fire-Blue ProViaTox assay", "settings": "Hep 3B2, time 24.0 hrs"}, "Hep 3B2 [9]": {"system": "Hep 3B2", "assay": "Anti-proliferative activity against human Hep3B cells assessed as increase in p21 mRNA expression at 80 nM incubated for 24 hrs in presence of SGBS CM by qRT-PCR analysis", "format": "functional, cell-based"}, "Hep 3B2 [10]": {"system": "Hep 3B2", "assay": "Anti-proliferative activity against human Hep3B cells assessed as reduction in Vimentin protein expression level by measuring green fluorescence at 80 nM incubated for 24 hrs in presence of SGBS CM by immunofluorescence analysis"}, "HepG2": {"system": "HepG2", "assay": "Anti-proliferative activity against human HepG2 cells assessed as reduced cell proliferation at 80 nM incubated for 24 hrs in presence of SGBS CM by Fluoro Fire-Blue ProViaTox assay", "format": "functional, cell-based"}, "Hep 3B2 [11]": {"system": "Hep 3B2", "assay": "Anti-proliferative activity against human Hep3B cells assessed as increase in BIM mRNA level at 80 nM incubated for 24 hrs by qRT-PCR analysis", "format": "functional, cell-based"}, "Hep 3B2 [12]": {"system": "Hep 3B2", "assay": "Anti-proliferative activity against human Hep3B cells assessed as increase in p27 mRNA expression at 80 nM incubated for 24 hrs in presence of SGBS CM by qRT-PCR analysis", "format": "functional, cell-based"}, "Hep 3B2 [13]": {"system": "Hep 3B2", "assay": "Anti-proliferative activity against human Hep3B cells assessed as increase in cleaved Caspase 3/7 level at 80 nM incubated for 24 hrs in presence of SGBS CM by Tetraplex-Assay Kit analysis", "format": "functional, cell-based", "in_short": "as §1"}, "Hep 3B2 [14]": {"system": "Hep 3B2", "assay": "Effect on human Hep3B cells assessed as reduction in HDAC3 mRNA level at 80 nM incubated for 24 hrs in presence of SGBS CM by qRT-PCR analysis", "format": "functional, cell-based", "in_short": "(§2)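 Hep3B cells exposed to 30% conditioned medium from differentiated SGBS adipocytes, with or without 80 nM drug. HDAC1, 2 and 3 RNA given as fold change versus untreated cells or between treatments.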"}, "Hep 3B2 [15]": {"system": "Hep 3B2", "assay": "Anti-proliferative activity against human Hep3B cells assessed as no change in BAD expression at 80 nM incubated for 24 hrs by qRT-PCR analysis", "format": "functional, cell-based"}, "Hep 3B2 [16]": {"system": "Hep 3B2", "assay": "Anti-proliferative activity against human Hep3B cells assessed as decrease in Cyclin D1 expression at 80 nM incubated for 24 hrs in presence of SGBS CM by qRT-PCR analysis", "format": "functional, cell-based"}, "Hep 3B2 [17]": {"system": "Hep 3B2", "assay": "Anti-proliferative activity against human Hep3B cells assessed as reduced cell proliferation at 80 nM incubated for 24 hrs in presence of SGBS CM by Fluoro Fire-Blue ProViaTox assay", "format": "functional, cell-based"}, "Hep 3B2 [18]": {"system": "Hep 3B2", "assay": "Downregulation of HSP90 mRNA expression in human Hep3B cells at 80 nM incubated for 24 hrs in presence of 17-AAG by qRT-PCR analysis", "format": "functional, cell-based"}, "Hep 3B2 [19]": {"system": "Hep 3B2", "assay": "Anti-proliferative activity against human Hep3B cells assessed as reduction in cell viability at 80 nM incubated for 24 hrs in presence of doxorubicin by Fluoro Fire-Blue ProViaTox assay relative to control", "format": "functional, cell-based"}, "Hep 3B2 [20]": {"system": "Hep 3B2", "assay": "Effect on human Hep3B cells assessed as reduction in HDAC1 mRNA level at 80 nM incubated for 24 hrs by qRT-PCR analysis", "format": "functional, cell-based", "in_short": "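RNA levels of HDAC1 and HDAC2 measured in Hep3B cells after 24 h with 80 nM drug, 17-AAG (50 nM) or the combination (n = 3). Cells grown in EMEM with 10% FBS at 37°C, 5% CO2.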"}, "Hep 3B2 [21]": {"system": "Hep 3B2", "assay": "Effect on human Hep3B cells assessed as reduction of HDAC global activity at 80 nM incubated for 24 hrs by FluoroFire HDAC Activity Assay Kit relative to control", "format": "functional", "design": "scale not given: the % may be the effect or the level left", "in_short": "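Hep3B cells treated 24 h with 80 nM drug, alone or with 30% SGBS conditioned medium. Lysates made with lysis reagent (15 min, room temperature, shaking), spun, and supernatant used. Preincubated 20 min at 37°C, then Emerald substrate added for 1 h at 37°C. Fluorescence read at Ex 490/Em 525 nm. HeLa nuclear extract as positive control, HeLa extract with trichostatin A as negative control (n = 3).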"}, "Hep 3B2 [22]": {"system": "Hep 3B2", "assay": "Anti-proliferative activity against human Hep3B cells assessed as reduction in cell viability at 80 nM for 24 hrs in presence of GSK343 by Fluoro Fire-Blue ProViaTox assay relative to control", "format": "functional"}, "Hep 3B2 [23]": {"system": "Hep 3B2", "assay": "Effect on human Hep3B cells assessed as reduction in HDAC2 mRNA level at 80 nM incubated for 24 hrs in presence of SGBS CM by qRT-PCR analysis", "format": "functional, cell-based", "in_short": "as §2"}, "Hep 3B2 [24]": {"system": "Hep 3B2", "assay": "Effect on human Hep3B cells assessed as reduction in HDAC1 mRNA level at 80 nM incubated for 24 hrs in presence of SGBS CM by qRT-PCR analysis", "format": "functional, cell-based", "in_short": "as §2"}, "Hep 3B2 [25]": {"system": "Hep 3B2", "assay": "Downregulation of EZH2 expression in human Hep3B cells at 80 nM incubated for 24 hrs in presence of GSK343 by qRT-PCR analysis", "format": "functional, cell-based"}}, "note": "Active and inactive are the calls of the source. The calls are words filed in the database; no cut-off is given here."}
{"molecule": "CN(C)Cc1ccc(S(=O)(=O)n2ccc(/C=C/C(=O)NO)c2)cc1", "note": "[RESMINOSTAT]", "values": [{"measurement": "Activity", "setting": "Hep 3B2 [1]", "value": "Active"}, {"measurement": "Activity", "setting": "Hep 3B2 [2]", "value": "Active"}, {"measurement": "Activity", "setting": "Hep 3B2 [3]", "value": "Active"}, {"measurement": "Activity", "setting": "Hep 3B2 [4]", "value": "Active"}, {"measurement": "Activity", "setting": "Hep 3B2 [5]", "value": "Active"}, {"measurement": "Activity", "setting": "Hep 3B2 [6]", "value": "Active"}, {"measurement": "Activity", "setting": "Hep 3B2 [7]", "value": "Active"}, {"measurement": "Activity", "setting": "Hep 3B2 [8]", "value": "Active"}, {"measurement": "Activity", "setting": "Hep 3B2 [9]", "value": "Active"}, {"measurement": "Activity", "setting": "Hep 3B2 [10]", "value": "Active"}, {"measurement": "Activity", "setting": "HepG2", "value": "Active"}, {"measurement": "Activity", "setting": "Hep 3B2 [11]", "value": "Active"}, {"measurement": "Activity", "setting": "Hep 3B2 [12]", "value": "Active"}, {"measurement": "Activity", "setting": "Hep 3B2 [13]", "value": "Active"}, {"measurement": "Activity", "setting": "Hep 3B2 [14]", "value": "Active"}, {"measurement": "Activity", "setting": "Hep 3B2 [15]", "value": "Active"}, {"measurement": "Activity", "setting": "Hep 3B2 [16]", "value": "Active"}, {"measurement": "Activity", "setting": "Hep 3B2 [17]", "value": "Active"}, {"measurement": "Activity", "setting": "Hep 3B2 [18]", "value": "Active"}, {"measurement": "Activity", "setting": "Hep 3B2 [19]", "value": "Active"}, {"measurement": "Activity", "setting": "Hep 3B2 [20]", "value": "Active"}, {"measurement": "Activity", "setting": "Hep 3B2 [21]", "value": 62.33, "unit": "%"}, {"measurement": "Activity", "setting": "Hep 3B2 [22]", "value": 21.61, "unit": "%"}, {"measurement": "Activity", "setting": "Hep 3B2 [23]", "value": "Active"}, {"measurement": "Activity", "setting": "Hep 3B2 [24]", "value": "Active"}, {"measurement": "Activity", "setting": "Hep 3B2 [25]", "value": "Active"}]}
